Rce1 inhib – yeast Rce1p protease inhibitors, primary screen, biochemical, fluorescence, cell-free homogeneous; 290,000 tested, 0.27% active; yeast membranes, quenched prenylated peptide cleavage fluorescence; CAAX prenyl protease 2 (Saccharomyces cerevisiae (strain ATCC 204508 / S288c)), Q03530; calls only;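 active = fall in fluorescence gain of 50% or more versus controls, with final raw signal at or below 3038400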;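 also: plate controls were neutral control wells for no effect and wells lacking membranes for full effect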
Target sequence (Q03530 whole entry, looked up): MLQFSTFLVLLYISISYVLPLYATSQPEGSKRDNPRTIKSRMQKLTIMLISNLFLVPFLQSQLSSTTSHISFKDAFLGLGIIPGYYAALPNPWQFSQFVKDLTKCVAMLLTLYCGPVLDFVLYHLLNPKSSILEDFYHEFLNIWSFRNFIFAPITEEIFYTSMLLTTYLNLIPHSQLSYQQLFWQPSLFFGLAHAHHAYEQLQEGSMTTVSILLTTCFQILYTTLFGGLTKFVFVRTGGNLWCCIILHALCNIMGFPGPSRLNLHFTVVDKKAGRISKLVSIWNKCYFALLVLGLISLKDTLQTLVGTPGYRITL
proCasp7 act – procaspase-7 activators, primary screen, counter-screen for procaspase-3 activator project, biochemical, absorbance, HTS, human; activation, % at 8.5 µM; recombinant procaspase-7, Ac-DEVD-pNA absorbance 405 nm; D23A/D198A/D206A triple mutant, cannot self-cleave; scale: DMSO 0, 5 µM enzyme 100; AID 463210, 2010; Caspase-7 (Homo sapiens), P55210; 330,000 tested, 0.093% active;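 active = percent activation above the screen-wide mean plus 3 SD, cut at about 25% in these data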
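signal = Epi-absorbance of released pNA at 405 nm, two timepoints | assay system = Uncleavable procaspase-7 mutant enzyme | reagent = Ac-DEVD-pNA substrate, 400 µM as added | times = 1 h enzyme–compound preincubation and 2 h substrate reaction, both 25 °C | benchmarks = low DMSO alone, high DMSO plus 5 µM PC-7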
GAA850 FXN act – FXN promoter activators, primary screen, cell-based, luciferase luminescence, HEK293 lucGAA850; HEK293 lucGAA850 FXN promoter luciferase reporter, 24 h; percent of 10 µM SAHA response; activation, % at 6 µM; 360,000 tested, 0.56% active; AID 540364, 2011;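 active = activation above the average of all compounds screened plus 3 SD, cutoff fixed separately per campaign, cut at about 7.5% in these data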;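 also: 0% = DMSO wells and 100% = 10 µM SAHA wells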
Lipid droplet – inhibitors of hepatocyte lipid droplet formation, primary screen, imaging, high-throughput imaging, BODIPY stain; AML12 mouse hepatocytes, oleate lipid droplets; inhibition, % at 6.5 µM; 240,000 tested, 0.4% active;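 active = lipid droplet intensity inhibited by at least 50%, with more than 500 cells counted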
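Material – AML12 mouse liver cells · Also added – oleate loading, 100 µM · Compound dosing – 6.5 µM single-point dosing · Times – overnight treatment with compound plus oleate · Measured by – fluorescence imaging, 20x objective, two fields per well · Read-out – percent inhibition of filter-corrected integrated lipid droplet intensity per well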
procasp3 activ – activators of human procaspase-3 D3A mutant, primary screen, biochemical, absorbance, PC-3 D3A mutant, single concentration; 330,000 tested, 0.11% active; Caspase-3 (Homo sapiens), P42574; activation, % at 8.5 µM; recombinant procaspase-3 D3A, Ac-DEVD-pNA absorbance 405 nm;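 active = activation above the mean of all tested compounds plus 3 SD, cut at about 21% in these data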;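 also: 0% = DMSO alone and 100% = DMSO wells spiked with extra 5 µM PC-3 D3A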
Target sequence (P42574 whole entry D9A/D28A/D175A): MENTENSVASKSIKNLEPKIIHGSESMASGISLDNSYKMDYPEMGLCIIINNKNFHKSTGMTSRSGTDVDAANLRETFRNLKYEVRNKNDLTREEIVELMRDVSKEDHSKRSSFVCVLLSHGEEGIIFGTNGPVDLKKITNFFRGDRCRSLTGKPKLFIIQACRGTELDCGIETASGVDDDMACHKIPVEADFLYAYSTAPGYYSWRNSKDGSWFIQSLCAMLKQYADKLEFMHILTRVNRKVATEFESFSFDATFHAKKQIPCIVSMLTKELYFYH
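System: Procaspase-3 D3A mutant. Medium: Zinc-free 300 mM NaCl, 50 mM HEPES, 0.01% Triton X-100. Schedule: 1 h preincubation plus 2 h reaction at 25 °C. Measured by: 405 nm absorbance of p-nitroaniline, reads at 0 and 120 min. Read-out: percent activation relative to control range.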
p-CIP stab down – p/CIP-EGFP fusion destabilizers, primary screen, fluorescence, F442A cells | Q05BA5 | 16 h | decrease of EGFP signal, % at 10 µM | 290,000 tested, 0.01% active | AID 1984, 2009;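 active = EGFP signal decrease of at least 30% at 10 µM or well 3 SD below plate mean, unless failing retest; inactive = the rest, including hits failing retest or dose response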
GAA30 FXN cntr – GAA30 FXN promoter activators, confirmation, counter-screen for GAA850 frataxin promoter activator project, cell-based, luminescence, HEK293, lucGAA30, triplicate; shares compounds with GAA850 FXN act; activation, % at 6 µM; HEK293 lucGAA30 FXN promoter luciferase, 24 h; DMSO = 0%, 5 µM ipriflavone = 100%; 1,900 tested, 66% active;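 active = mean activation above the mean of solvent-only control wells plus 3 SD, cut at about 22% in these data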;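 also: counterscreen of GAA850 promoter hits where activity marks nonselective or luminescence artifacts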
GAA850 confirm – FXN GAA850 promoter activators in reporter cells, confirmation, cell-based, luminescence, HEK293 lucGAA850, triplicate; shares compounds with GAA850 FXN act; 1,900 tested, 86% active; activation, % at 6 µM; HEK293 lucGAA850 FXN promoter luciferase reporter, 24 h; 100% = activation by SAHA;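 active = mean activation above a set limit taken from the primary screen, cut at about 8% in these data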;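 also: 0% = DMSO wells and 100% = 10 µM SAHA wells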
Numbers without * were called inactive; i = inactive; · = no result shown. In the library only some 1.2% were active in any assay of this set; here they are far more common.

SMILES	Rce1 inhib	proCasp7 act	GAA850 FXN act	Lipid droplet	procasp3 activ	p-CIP stab down	GAA30 FXN cntr	GAA850 confirm
COc1ccc(N2C(=O)N3[C@H](c4ccc(Cl)cc4)[C@@H]4C(=O)N(C5CCCCC5)C(=O)[C@@H]4[C@]3(C)C2=O)cc1	i	-3.7	13.5*	-2.3	2.3	-8.0	9.1	5.4
Cc1ccccc1C(=O)Nc1ccc2c(c1)OCCO2	i	·	2.2	-4.2	·	-5.9	·	·
CCn1c2ccccc2c2cc(NC(=O)CSc3nnc(-c4cccc(OC)c4)n3N)ccc21	i	-7.3	8.4*	-28.9	-9.3	12.3	18.9	9.0*
O=C(NC1CCCC1)c1cc(-c2cccs2)on1	i	8.0	18.1*	·	4.7	-10.0	158.8*	91.5*
COc1cccc(/C=N/Nc2nc(Nc3ccccc3)nc(-n3nc(C)cc3C)n2)c1O	i	-1.9	12.3*	33.1	6.3	-27.2	-37.0	15.0*
COC(=O)c1cccc(CC2(C)C(=O)Nc3cc(-c4ccccc4Cl)ccc32)c1 (centres undefined)	·	·	17.1*	·	·	·	58.2*	31.3*
O=C(CSC1=NCCN1)Nc1ccccc1[N+](=O)[O-]	i	-1.1	0.7	4.7	-5.7	9.0	·	·
O=C(Nc1sc2c(c1C(=O)NCc1ccco1)CCCC2)c1ccc2c(c1)OCO2	i	-12.2	10.2*	-2.1	-20.0	-1.4	69.2*	30.8*
NNC(=O)CN1C(c2ccccc2Br)=Nc2ccc(Br)cc2C1c1ccccc1 (centres undefined)	i	1.0	9.2*	-4.1	0.4	-9.6	18.2	8.7*
Cc1ccsc1/C=C/c1ccc2cccc(O)c2n1	i	13.9	8.5*	-1.3	-2.3	3.9	4.4	24.4*
Cc1cc(C)c(S(=O)(=O)NCC2CCC(C(=O)NCCCN3CCC(C)CC3)CC2)c(C)c1 (centres undefined)	i	9.8	-0.4	2.5	-2.6	5.4	·	·
CCOC(=O)c1c(C)nc(-c2ccccc2)nc1N	i	-0.6	8.0*	10.2	-2.7	-4.8	130.8*	38.9*
C=C[C@@]1(C)CC(=O)[C@]2(O)[C@@]3(C)[C@@H](O)CCC(C)(C)[C@@H]3[C@H](O)[C@H](OC(C)=O)[C@@]2(C)O1	i	-10.8	16.4*	·	7.0	·	17.7	15.1*
OCCCNc1c2ccccc2nc2ccccc12	i	-4.0	13.3*	·	-5.3	-6.5	-15.2	118.8*
CCCCN(C=O)c1c(CC)nc2ccc(C(=O)NCCc3ccccn3)cn12	·	·	2.1	·	·	·	·	·
CC[C@@]1(C(=O)OC)N[C@H](CN(C)C(=O)NC(C)C)[C@@H]2C(=O)N(C)C(=O)[C@@H]21	·	-4.4	0.7	·	-0.8	·	·	·
Cc1c(C(=O)NC2CCCc3ccccc32)cccc1[N+](=O)[O-] (centres undefined)	i	2.5	-0.2	-1.9	2.2	-10.5	·	·
O=C(NCCCn1ccnc1)c1cc(-c2cccs2)on1	i	1.4	41.4*	·	4.1	-7.1	158.6*	114.3*
Cc1ccc(C(=O)Nc2ccccc2C(=O)NCc2ccco2)cc1	·	2.5	0.6	·	7.7	·	·	·
COc1ccc(Cl)cc1CC1(C)C(=O)Nc2ccc(-c3ccccc3OC)cc21 (centres undefined)	·	·	11.9*	·	·	·	33.2*	12.5*
C=C1C(=O)O[C@H]2C[C@]3(C)C([C@@H](OC(=O)/C(C)=C/C)[C@H]12)[C@](C)(O)CC[C@H]3O (some centres undefined)	i	7.4	1.3	-1.4	-4.8	-5.6	·	·
Cc1ccc(/C=N/NC(=O)c2cccs2)cc1[N+](=O)[O-]	i	4.0	8.3*	·	13.4	-4.5	102.7*	41.8*
CCC(C)(C)C1CCC2(CC1)NC(=O)N(CC(=O)NCCc1ccc(OC)c(OC)c1)C2=O (centres undefined)	·	-1.5	-1.7	·	4.7	·	·	·
CN(CC(=O)Nc1ccc(F)c(F)c1F)C(=O)C1CCCC1	·	11.8	0.4	·	-3.3	·	·	·
CCn1c(=O)cc(OCC(=O)NCCc2cccc(C)c2)c2ccccc21	i	7.0	2.6	-20.7	8.6	3.4	·	·
SMILES	Rce1 inhib	proCasp7 act	GAA850 FXN act	Lipid droplet	procasp3 activ	p-CIP stab down	GAA30 FXN cntr	GAA850 confirm
COCCNC(=O)NC1(C(F)(F)F)Oc2ccc(Cl)cc2O1 (centres undefined)	i	13.9	14.9*	·	0.9	7.1	16.5	10.9*
COc1cc2sc3cc(NCc4ccc(C)o4)ccc3c(=O)c2cc1OC	·	-16.4	10.7*	·	-11.1	·	109.4*	35.2*
O=C(Cc1c(O)c2ccccc2[nH]c1=O)NC1CCCCCC1	i	-4.2	-1.2	·	-0.9	-13.0	·	·
CCOC(=O)C1=C(C(=O)OCC)N(CC)CCC1=O	·	·	0.8	·	·	·	·	·
CCC(CC)c1nnc(NC(=O)CN2C(=O)C3C4C=CC(C4)C3C2=O)s1 (centres undefined)	i	7.8	9.9*	4.8	-10.9	-2.4	14.1	7.0
O=C(O)c1ccc(S(=O)(=O)c2ccc([N+](=O)[O-])cc2[N+](=O)[O-])cc1	i	-34.6	0.6	8.5	-17.7	-4.5	·	·
c1ccc2nc3c(nc2c1)c1ccccc1n3CCN1CCOCC1	i	0.5	12.0*	-7.2	9.8	-99.6	52.1*	24.3*
C#CCOCCOCCOCCNc1nc(N2CCN(C(=O)[C@H](CC(N)=O)n3cc(C(N)[C@@H](C)CC)nn3)CC2)nc(N2CCN(C(=O)[C@H](CCC(=O)O)n3cc([C@@H](N)CCCCN)nn3)CC2)n1 (some centres undefined)	·	1.3	0.5	·	-5.1	·	·	·
O=C(NCc1ccccc1)c1cc(C2CCCN(S(=O)(=O)c3cccs3)C2)on1 (centres undefined)	·	·	-1.8	·	·	·	·	·
O=C(NCc1ccccc1Cl)C1CCCN(c2nc3ccsc3c(=O)s2)C1 (centres undefined)	i	-3.5	·	-5.3	0.6	0.1	·	·
COc1cc(CN(C(=O)c2ccco2)C2CCS(=O)(=O)C2)cc(OC)c1OC (centres undefined)	i	-4.6	0.1	32.6	-0.4	-4.6	·	·
Cc1ccc(-n2c(C)c(C)c3c(NCCO)ncnc32)cc1	i	3.5	7.9*	-15.0	4.0	-0.8	89.2*	30.9*
